Assay results as given in ChEMBL document CHEMBL1122958, “Angiotensin converting enzyme inhibitors. (Mercaptoaroyl)amino acids” (J Med Chem, 1985).

Experiments:
[1] = biological target: T1, Angiotensin-converting enzyme (Oryctolagus cuniculus, UniProt P12822); assay: In vitro inhibitory activity against Angiotensin I converting enzyme
T1 sequence (P12822 whole entry): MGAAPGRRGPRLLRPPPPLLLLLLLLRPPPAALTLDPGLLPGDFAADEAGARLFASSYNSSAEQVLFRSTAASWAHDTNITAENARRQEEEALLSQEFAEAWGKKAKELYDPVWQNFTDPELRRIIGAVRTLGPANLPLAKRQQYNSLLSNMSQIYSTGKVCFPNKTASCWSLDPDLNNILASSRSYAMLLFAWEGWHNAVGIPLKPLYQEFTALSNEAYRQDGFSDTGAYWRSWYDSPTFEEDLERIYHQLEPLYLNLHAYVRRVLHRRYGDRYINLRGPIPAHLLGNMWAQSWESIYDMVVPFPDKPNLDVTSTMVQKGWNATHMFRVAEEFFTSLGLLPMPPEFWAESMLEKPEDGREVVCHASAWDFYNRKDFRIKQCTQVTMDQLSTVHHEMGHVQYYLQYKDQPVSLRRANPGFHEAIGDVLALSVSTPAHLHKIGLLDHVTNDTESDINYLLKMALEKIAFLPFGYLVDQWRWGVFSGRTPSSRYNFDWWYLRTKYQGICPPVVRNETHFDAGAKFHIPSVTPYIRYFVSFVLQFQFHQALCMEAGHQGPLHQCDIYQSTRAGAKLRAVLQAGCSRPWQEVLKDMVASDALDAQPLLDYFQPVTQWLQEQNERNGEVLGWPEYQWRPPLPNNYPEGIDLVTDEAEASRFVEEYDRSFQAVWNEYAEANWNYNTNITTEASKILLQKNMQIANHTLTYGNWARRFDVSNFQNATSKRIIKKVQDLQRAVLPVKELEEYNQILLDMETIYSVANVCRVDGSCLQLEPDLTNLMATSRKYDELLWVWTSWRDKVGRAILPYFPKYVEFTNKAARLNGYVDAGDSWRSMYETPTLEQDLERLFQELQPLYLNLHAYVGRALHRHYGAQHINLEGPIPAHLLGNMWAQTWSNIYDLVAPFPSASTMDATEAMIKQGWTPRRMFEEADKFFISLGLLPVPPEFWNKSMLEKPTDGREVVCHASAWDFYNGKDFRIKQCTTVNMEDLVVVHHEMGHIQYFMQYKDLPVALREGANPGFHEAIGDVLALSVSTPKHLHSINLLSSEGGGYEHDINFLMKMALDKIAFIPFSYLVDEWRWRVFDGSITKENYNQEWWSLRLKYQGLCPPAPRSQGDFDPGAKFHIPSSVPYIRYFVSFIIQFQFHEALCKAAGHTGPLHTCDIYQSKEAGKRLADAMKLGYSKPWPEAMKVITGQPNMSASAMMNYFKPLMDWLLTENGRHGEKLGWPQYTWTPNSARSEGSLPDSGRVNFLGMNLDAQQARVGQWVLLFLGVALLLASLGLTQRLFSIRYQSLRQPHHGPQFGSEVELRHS
Summary of the method: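 Crude ACE from rabbit lung acetone powder, extracted in cold 0.05 M KH2PO4–0.03 M n-octyl-β-D-glucopyranoside pH 8.3, centrifuged 30000g, supernatant dialysed. Assay in 0.1 M KH2PO4–0.3 M NaCl–2% Me2SO, pH 8.3, 37 °C, substrate hippuryl-L-histidyl-L-leucine 2 mM; started by enzyme addition. Activity compared with and without inhibitor (in Me2SO). IC50 from one concentration–response curve per compound.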

[2] = biological target: T2, Angiotensin-converting enzyme (Rattus norvegicus) (UniProt P47820); assay: In vivo percent mean decrease in Angiotensin I converting enzyme inhibitory activity in 2 rats administered perorally at a dose of 10 mg/kg; format: functional, organism-based; design: dose 10 mg/kg
T2 sequence (whole entry): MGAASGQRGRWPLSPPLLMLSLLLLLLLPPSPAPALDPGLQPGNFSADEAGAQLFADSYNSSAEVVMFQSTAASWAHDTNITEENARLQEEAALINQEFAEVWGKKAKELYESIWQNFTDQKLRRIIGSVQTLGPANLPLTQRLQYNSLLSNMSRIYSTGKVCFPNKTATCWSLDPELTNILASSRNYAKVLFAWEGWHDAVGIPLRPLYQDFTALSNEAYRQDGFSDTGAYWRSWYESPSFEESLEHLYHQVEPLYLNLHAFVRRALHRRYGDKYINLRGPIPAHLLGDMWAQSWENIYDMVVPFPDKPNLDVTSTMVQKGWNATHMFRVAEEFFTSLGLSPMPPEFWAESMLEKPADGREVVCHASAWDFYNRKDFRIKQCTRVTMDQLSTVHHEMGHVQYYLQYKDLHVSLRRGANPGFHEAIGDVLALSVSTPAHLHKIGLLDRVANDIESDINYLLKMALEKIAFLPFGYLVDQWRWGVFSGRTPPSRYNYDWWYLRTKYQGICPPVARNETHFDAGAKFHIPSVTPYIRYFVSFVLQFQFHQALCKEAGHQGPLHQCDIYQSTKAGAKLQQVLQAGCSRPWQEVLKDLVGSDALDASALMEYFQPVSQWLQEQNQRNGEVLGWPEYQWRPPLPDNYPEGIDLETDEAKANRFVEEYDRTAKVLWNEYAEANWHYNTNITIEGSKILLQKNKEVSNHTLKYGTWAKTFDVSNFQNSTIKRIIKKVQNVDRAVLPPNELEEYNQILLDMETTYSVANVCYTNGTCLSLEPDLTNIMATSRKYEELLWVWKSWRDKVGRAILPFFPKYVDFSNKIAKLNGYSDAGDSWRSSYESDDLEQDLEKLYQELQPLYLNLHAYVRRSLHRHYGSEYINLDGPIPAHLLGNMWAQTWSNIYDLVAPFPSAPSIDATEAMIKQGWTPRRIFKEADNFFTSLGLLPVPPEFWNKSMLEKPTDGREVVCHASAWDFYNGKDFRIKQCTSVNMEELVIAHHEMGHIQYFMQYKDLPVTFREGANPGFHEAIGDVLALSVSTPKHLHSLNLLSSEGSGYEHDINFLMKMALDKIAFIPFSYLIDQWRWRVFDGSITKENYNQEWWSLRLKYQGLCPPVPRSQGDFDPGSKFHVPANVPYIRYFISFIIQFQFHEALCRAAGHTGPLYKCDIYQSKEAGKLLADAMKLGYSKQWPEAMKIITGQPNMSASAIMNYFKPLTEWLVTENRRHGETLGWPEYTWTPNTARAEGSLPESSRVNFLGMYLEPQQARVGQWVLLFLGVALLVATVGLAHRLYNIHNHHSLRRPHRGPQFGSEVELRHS
Summary of the method: (§1)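 Conscious normotensive male rats with aortic and vena caval catheters (implanted ≥6 days before), restrained. Angiotensin I and II, 0.25 μg/kg iv, given at 10-min intervals as pressor challenges. Compound given once, generally orally, suspended in 0.5% gum tragacanth. AI repeated every 10 min for ≥2 h. Max inhibition is % of mean of two predose AI responses. Duration runs from dosing until inhibition falls below 30%. ED50 taken from dose–response plot as dose giving 50% inhibition.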

[3] = biological target: T2, Angiotensin-converting enzyme (Rattus norvegicus); assay: In vivo mean duration for Angiotensin I converting enzyme inhibitory activity in 2 rats administered perorally at a dose of 10 mg/kg; format: functional, organism-based; design: dose 10 mg/kg; summary of the method: as §1
[4] = biological target: T2, Angiotensin-converting enzyme (Rattus norvegicus); assay: In vivo percent mean decrease in Angiotensin I converting enzyme inhibitory activity in 5 rats administered perorally at a dose of 10 mg/kg; format: functional, organism-based; design: dose 10 mg/kg; summary of the method: as §1
[5] = biological target: T2, Angiotensin-converting enzyme (Rattus norvegicus); assay: In vivo mean duration for Angiotensin I converting enzyme inhibitory activity in 5 rats administered perorally at a dose of 10 mg/kg; format: functional, organism-based; design: dose 10 mg/kg; summary of the method: as §1
Rattus norvegicus = assay: Effective dose against ACE inhibitory activity in rat in vivo; format: functional; summary of the method: as §1
[6] = biological target: T2, Angiotensin-converting enzyme (Rattus norvegicus); assay: In vivo mean duration for Angiotensin I converting enzyme inhibitory activity in 2 rats administered perorally at a dose of 1.5 mg/kg; format: functional, organism-based; design: dose 1.5 mg/kg; summary of the method: as §1
[7] = biological target: T2, Angiotensin-converting enzyme (Rattus norvegicus); assay: In vivo percent mean decrease in Angiotensin I converting enzyme inhibitory activity in 2 rats administered perorally at a dose of 1.5 mg/kg; format: functional, organism-based; design: dose 1.5 mg/kg; summary of the method: as §1
[8] = biological target: T2, Angiotensin-converting enzyme (Rattus norvegicus); assay: In vivo percent mean decrease in Angiotensin I converting enzyme activity in 2 rats administered perorally at a dose of 10 mg/kg; format: functional, organism-based; design: dose 10 mg/kg; summary of the method: as §1
[9] = biological target: T2, Angiotensin-converting enzyme (Rattus norvegicus); assay: In vivo for percent mean decrease in Angiotensin I converting enzyme inhibitory activity in 4 rats administered perorally at a dose of 1.5 mg/kg; format: functional, organism-based; design: dose 1.5 mg/kg; summary of the method: as §1
[10] = biological target: T2, Angiotensin-converting enzyme (Rattus norvegicus); assay: In vivo percent mean decrease in Angiotensin I converting enzyme inhibitory activity in a rat administered perorally at a dose of 10 mg/kg; format: functional, organism-based; design: dose 10 mg/kg; summary of the method: as §1
[11] = biological target: T2, Angiotensin-converting enzyme (Rattus norvegicus); assay: In vivo mean duration for Angiotensin I converting enzyme inhibitory activity in rat administered perorally at a dose of 10 mg/kg; format: functional, organism-based; design: dose 10 mg/kg; summary of the method: as §1

Row | SMILES | IC50 [1] | Mean duration [3] | also measured
1 | O=C(O)CN(C(=O)c1cccc(C(F)(F)F)c1S)C1CCCC1 | 0.68 µM | 20 min | Mean decrease [2]: 31%
2 | O=C(O)CN(C(=O)c1ccccc1C(=O)O)C1CCCC1 | 100 µM | – | –
3 | O=C(O)CN(C(=O)c1cc(Cl)cc(Cl)c1O)C1CCCC1 | 100 µM | – | –
4 | CC(C)c1cccc(C(=O)N(CC(=O)O)C2CCCC2)c1S | 120 µM | 0 min | Mean decrease [2]: 23%
5 | O=C(O)CN(C(=O)c1cccc(Cl)c1S)C1CCCC1 | 0.28 µM | – | Mean decrease [4]: 85%; Mean duration [5]: > 4 h; ED50 (Rattus norvegicus): 0.3 mg/kg
6 | CC(C)(C)C(=O)Sc1ccccc1C(=O)N(CC(=O)O)C1CCCC1 | – | – | Mean duration [6]: 0 min; Mean decrease [7]: 19%
7 | O=C(O)CN(C(=O)c1cc(Cl)cc(Cl)c1S)C1CCCC1 | 4.1 µM | – | –
8 | O=C(O)CN(C(=O)c1cccc(F)c1S)C1CCCC1 | 0.55 µM | 105 min | Mean decrease [2]: 84%
9 | O=C(O)CN(C(=O)c1cc(Cl)ccc1S)C1CCCC1 | 80 µM | 0 min | Mean decrease [8]: 22%
10 | O=C(O)CN(C(=O)c1ccc(S)cc1)C1CCCC1 | 21 µM | – | –
11 | CC(=O)Sc1c(F)cccc1C(=O)N(CC(=O)O)C1CCCC1 | 0.6 µM | 90 min | Mean decrease [2]: 82%
12 | CC(=O)Sc1cccc(C(=O)N(CC(=O)O)C2CCCC2)c1 | 28 µM | – | –
13 | CC(=O)Sc1ccc(C(=O)N(CC(=O)O)C2CCCC2)cc1 | 21 µM | – | –
14 | CC(=O)Sc1ccccc1C(=O)N(CC(=O)O)C1CCCC1 | 9.1 µM | – | Mean duration [6]: 0 min; Mean decrease [7]: 25%
15 | O=C(O)CN(C(=O)c1ccccc1S)C1CCCC1 | 4.8 µM | – | Mean duration [6]: 35 min; Mean decrease [9]: 34%
16 | Cc1cccc(C(=O)N(CC(=O)O)C2CCCC2)c1S | 4.6 µM | 50 min | Mean decrease [2]: 77%
17 | COc1cccc(C(=O)N(CC(=O)O)C2CCCC2)c1S | 0.38 µM | – | Mean decrease [4]: 92%; Mean duration [5]: 4 h; ED50 (Rattus norvegicus): 0.8 mg/kg
18 | CCOC(=O)CN(C(=O)c1cc(Cl)cc(Cl)c1OC(C)=O)C1CCCC1 | 100 µM | – | –
19 | O=C(O)CN(C(=O)c1cccc(S)c1)C1CCCC1 | 25 µM | 0 min | Mean decrease [2]: 13%
20 | O=C(O)CN(C(=O)c1ccccc1[N+](=O)[O-])C1CCCC1 | 100 µM | – | Mean decrease [10]: 25%; Mean duration [11]: 0 min
21 | CC(=O)Sc1c(C)cccc1C(=O)N(CC(=O)O)C1CCCC1 | 2.2 µM | – | Mean duration [6]: 20 min; Mean decrease [7]: 35%
